From ChEMBL document CHEMBL2396536, “Curcuminoids block TGF-β signaling in human breast cancer cells and limit osteolysis in a murine model of breast cancer bone metastasis” (J Nat Prod, 2013) come the findings set out here.

Active and inactive are the calls of the source. No cut-off for these calls is given here. A value given as a limit tells only on which side of the number the result lay.

Data set [1] concerns MDA-MB-231. Briefly: Inhibition of osteolytic bone metastases in human MDA-MB-231 cells xenografted in athymic nude mouse left cardiac ventricle assessed as reduction of bone-tumor interface at 50 mg/kg, ip administered every other day for 3 weeks. It is filed as functional. As to conditions: MDA-MB-231, Heart left ventricle, 504 h, route intraperitoneal. The essentials:
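Intracardiac MDA-MB-231 model in nude mice, dosed ip every other day for 21 days. Mid-sagittal tibia and femur sections TRAP-stained. TRAP+ multinucleated (>3 nuclei) cells counted at 40x along the tumor-bone interface. Expressed as osteoclasts per mm of interface.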
On the technique in general: In xenograft studies the graft and the host belong to different species.

Data set [2] has as its system MDA-MB-231. Briefly: Inhibition of TGF-beta-induced Ets-1 expression in human MDA-MB-231 cells treated 12 hrs before TGF-beta challenge measured after 1 hr by Western blotting.
For data set [3], the system named is Mus musculus. Briefly: Toxicity in human MDA-MB-231 cells xenografted athymic nude mouse left cardiac ventricle assessed as effect on liver weight at 50 mg/kg, ip administered every other day for 3 weeks (reference value: 1 +/- 0.10 gram). It is filed as organism-based, Heart. More on the design: dose 50 mg/kg, route intraperitoneal. As to conditions: in vivo, 504 h.

Data set [4] concerns Mus musculus. Kind of data set: Toxicity in human MDA-MB-231 cells xenografted athymic nude mouse left cardiac ventricle assessed as effect on bone-forming osteoblast cell at 25 to 50 mg/kg, ip administered every other day for 3 weeks. The data set is classed as organism-based, Heart. More on the design: dose 25-50 mg/kg, route intraperitoneal. As to conditions: in vivo, 504 h.

Data set [5] concerns Mus musculus. Kind of data set: Toxicity in human MDA-MB-231 cells xenografted athymic nude mouse left cardiac ventricle assessed as effect on hematocrit at 25 mg/kg, ip administered every other day for 3 weeks (reference value: 30.2 +/- 1.5%). The data set is classed as organism-based, Heart. Further details: dose 25 mg/kg, route intraperitoneal. As to conditions: in vivo, 504 h.

Data set [6] concerns Mus musculus. Briefly: Toxicity in human MDA-MB-231 cells xenografted athymic nude mouse left cardiac ventricle assessed as effect on white blood cells at 25 mg/kg, ip administered every other day for 3 weeks (reference value: 5.84 +/- 1.3 K/uL). As to conditions: in vivo, 504 h.
Data set [7] has as its system MDA-MB-231. Briefly: Inhibition of osteolytic bone metastases in human MDA-MB-231 cells xenografted in athymic nude mouse left cardiac ventricle assessed as reduction of bone lysis at 25 to 50 mg/kg, ip administered every other day for 3 weeks measured on day 21. The data set is classed as functional, Heart left ventricle. As to conditions: dose mg/kg 25-50; route intraperitoneal. A digest of the protocol:
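Four-week female athymic nude mice inoculated with 1 × 10^5 MDA-MB-231 cells in 0.1 mL PBS into the left cardiac ventricle. Dosed ip at 25 or 50 mg/kg or vehicle every other day from day 1 for 21 days, n = 11/group. Lytic lesion area quantified on radiographs on days 12, 16 and 21. Two-way ANOVA with Bonferroni.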

Data set [8] deals with Mus musculus. Kind of data set: Effect on orthotopic tumor mass in human MDA-MB-231 cells xenografted athymic nude mouse mammary fat pad at 25 to 50 mg/kg, ip administered every other day for 3 weeks.
Data set [9] relates to Mus musculus. Briefly: Toxicity in human MDA-MB-231 cells xenografted athymic nude mouse left cardiac ventricle assessed as effect on spleen weight at 50 mg/kg, ip administered every other day for 3 weeks (reference value: 0.134 +/- 0.02 gram). It is filed as organism-based. Further details: dose 50 mg/kg, route intraperitoneal. As to conditions: in vivo, 504 h.
In data set [10] the target is Mothers against decapentaplegic homolog 2 (Homo sapiens) (UniProt Q15796). Kind of data set: Inhibition of TGF-beta-induced Smad2 phosphorylation in human MDA-MB-231 cells treated 12 hrs before TGF-beta challenge measured after 1 hr by Western blotting. The data set is classed as cell-based. A digest of the protocol: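 Subconfluent MDA-MB-231 pre-treated 12 h with compound (80 μM), then TGF-β (5 ng/mL) for 1 h. RIPA whole-cell lysates (18 μg) run on SDS-PAGE and transferred to PVDF. Probed with rabbit anti-phospho-Smad2, phospho-Smad3, phospho-p38 or Ets-1 (1:1000, overnight, 4 °C). β-actin used as loading control. Chemiluminescent detection; three independent experiments.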
On the technique in general: In western blotting, separated proteins are transferred to a membrane and probed.

Chain of Mothers against decapentaplegic homolog 2 (Homo sapiens) (Q15796 whole entry): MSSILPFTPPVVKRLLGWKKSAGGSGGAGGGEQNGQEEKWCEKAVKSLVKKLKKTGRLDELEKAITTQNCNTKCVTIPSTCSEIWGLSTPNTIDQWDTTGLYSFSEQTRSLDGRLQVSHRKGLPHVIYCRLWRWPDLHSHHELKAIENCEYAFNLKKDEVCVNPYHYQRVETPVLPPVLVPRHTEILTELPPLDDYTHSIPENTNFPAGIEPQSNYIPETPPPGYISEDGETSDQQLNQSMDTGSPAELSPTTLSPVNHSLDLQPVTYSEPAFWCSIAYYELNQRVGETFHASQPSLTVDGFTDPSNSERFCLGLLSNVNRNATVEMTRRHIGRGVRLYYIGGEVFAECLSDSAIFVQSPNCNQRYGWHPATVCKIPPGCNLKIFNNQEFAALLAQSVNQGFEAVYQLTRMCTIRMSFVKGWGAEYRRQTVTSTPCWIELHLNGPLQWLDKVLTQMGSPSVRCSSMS

Consider `COc1cc(/C=C/C(=O)CC(=O)/C=C/c2ccc(O)c(OC)c2)ccc1O` [CURCUMIN], for which, in the data set on MDA-MB-231 [1], the inhibition in vivo at 50 mg/kg was 48%. The inhibition result (with MDA-MB-231 [2]; in data set [10]) was “Active” each time. The Activity with Mus musculus [3] was 1.1 g; in the data set with Mus musculus [4] it was “Non-toxic”; in the data set on Mus musculus [5], 30.6%; with Mus musculus [6], 4.69 K/uL; in the data set with Mus musculus [9], 0.139 g. Further, the “inhibition (INH)” value in the data set on MDA-MB-231 [7] is recorded as more than 50%. Moreover, the result with Mus musculus [8] was inactive.

In the case of `COc1cc(/C=C/C(O)=C/C(=O)/C=C/c2ccc(O)cc2)ccc1O` [DEMETHOXYCURCUMIN], the inhibition in vivo at 50 mg/kg in the data set with MDA-MB-231 [1] amounted to 48%. For the same compound, the inhibition result (in the data set with MDA-MB-231 [2]; in [10]) was “Active” each time. The Activity in the data set with Mus musculus [3] was 1.1 g; with Mus musculus [4] it was “Non-toxic”; with Mus musculus [5] it was 30.6%; in the data set on Mus musculus [6] it was 4.69 K/uL; in the data set with Mus musculus [9], 0.139 g. The “inhibition (INH)” value in the data set with MDA-MB-231 [7] is more than 50%. The outcome in the data set with Mus musculus [8] was inactive.

For `O=C(/C=C/c1ccc(O)cc1)CC(=O)/C=C/c1ccc(O)cc1` [BISDEMETHOXYCURCUMIN], the inhibition in vivo at 50 mg/kg with MDA-MB-231 [1] stood at 48%. Further, the inhibition entry (with MDA-MB-231 [2]; in data set [10]) was “Active” throughout. Also, the Activity is given as 1.1 g in the data set on Mus musculus [3]; “Non-toxic” in the data set on Mus musculus [4]; 30.6% in the data set with Mus musculus [5]; 4.69 K/uL with Mus musculus [6]; 0.139 g with Mus musculus [9]. For the same compound, the “inhibition (INH)” value in the data set on MDA-MB-231 [7] is on record as more than 50%. In addition, in the data set with Mus musculus [8], the outcome was inactive.

The term inhibition in vivo denotes the drop in the measured response relative to a control, in per cent.
